Laboratory results taken from PMC7771297 (Oncogene, 2017).
Values belong to the compound of their own block, whether it stands above or below them.

Legend:
MMP-3 = MMP-3 (Homo sapiens, UniProt P08254); test: MMP-3 processing of PTHrP; type: in vitro ADME; settings: MALDI-TOF
How it was run: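 Recombinant PTHrP1–86 (100 ng) was digested 1 h with active MMP-3 (100 ng) in 0.15 M NaCl, Tris pH 7.6 buffer. Products were resolved by SDS-PAGE with Coomassie staining and by immunoblot. N-terminal sequencing was done, and for MALDI-TOF peptides were C18-extracted and mixed with α-cyano-4-hydroxycinnamic acid matrix.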

[1] = system: ERK phosphorylation in MSCs; test: ERK phosphorylation in primary MSCs; type: cell-based, mouse; settings: 10 nM, 5 min, vs control or scrambled peptide
[2] = system: ERK phosphorylation in MC3T3 osteoblasts; test: ERK phosphorylation in osteoblasts; type: cell-based, mouse; settings: 10 nM, 5 min, serum free media, vs control or scrambled peptide
[3] = system: CREB phosphorylation in MC3T3 osteoblasts; test: CREB phosphorylation in MC3T3 osteoblasts; type: cell-based, mouse; settings: MC3T3, 10 nM for 5 min in serum free media
How it was run: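 Immunoblot of MC3T3 osteoblasts exposed to peptides for 5 min in serum-free media. Controls were serum-free (S0), 10% serum (S10) and a scrambled peptide. Cells were lysed in RIPA buffer (pH 8) and protein was measured by BCA. Blots were blocked in 5% BSA for 1 h, probed with primary antibody then HRP-conjugated secondary, with actin as loading control. Run in triplicate.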

PTH1R [4] = biological target: T1, PTH1R (Mus musculus, UniProt P41593); test: cAMP production in MC3T3 osteoblasts; type: cell-based; settings: MC3T3, 10 nM for 15 min, n = 5/group
T1 sequence (P41593 27-591): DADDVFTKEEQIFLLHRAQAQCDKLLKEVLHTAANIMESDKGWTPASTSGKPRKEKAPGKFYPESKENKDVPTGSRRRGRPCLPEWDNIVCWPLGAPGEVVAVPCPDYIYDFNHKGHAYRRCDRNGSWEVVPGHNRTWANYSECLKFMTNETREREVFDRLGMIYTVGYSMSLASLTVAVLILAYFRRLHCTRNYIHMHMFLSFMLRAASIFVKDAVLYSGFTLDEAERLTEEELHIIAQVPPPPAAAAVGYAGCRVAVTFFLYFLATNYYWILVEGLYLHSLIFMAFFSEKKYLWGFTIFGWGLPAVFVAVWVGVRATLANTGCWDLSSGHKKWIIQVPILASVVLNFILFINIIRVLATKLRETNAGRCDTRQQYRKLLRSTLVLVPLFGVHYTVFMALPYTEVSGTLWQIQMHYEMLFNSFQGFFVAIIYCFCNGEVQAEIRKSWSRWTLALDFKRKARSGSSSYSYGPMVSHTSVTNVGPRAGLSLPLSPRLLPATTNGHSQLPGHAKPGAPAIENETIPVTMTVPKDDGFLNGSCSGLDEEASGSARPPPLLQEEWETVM
How it was run: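 MC3T3 osteoblasts were plated at 2.5 × 10^4 cells/well and exposed to peptides for 15 min (range 1–100 tested), n = 5/group. cAMP was measured with the cAMP-Glo luminescent assay. The forskolin analogue NKH477 (15 min) served as positive control. Groups were compared by ANOVA with Tukey's test.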

PTH1R [5] = biological target: T1, PTH1R; test: Calcium flux in MC3T3 osteoblasts; type: cell-based; settings: MC3T3, 10 nM, fluorescence in individual cells, n = 20/group
How it was run: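 MC3T3 cells (1 × 10^5) were loaded with Fluo-4 Direct calcium reagent and imaged by time-lapse fluorescence microscopy before and after peptide addition (0 and 60 s frames shown). Fluorescence rise was quantified in individual cells, n = 20/group, from three fields of view per condition.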

PTH1R [6] = biological target: T1, PTH1R; test: ERK phosphorylation in PTH1R knockdown MC3T3 cells; type: cell-based; settings: shPTH1R MC3T3 versus control shRNA, 10 nM for 5 min
How it was run: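 PTH1R knockdown MC3T3 clones were made by lentiviral transduction of a pool of three shRNAs, with scrambled-sequence shControl clones; clone D was used. Cells got peptides for 5 min and were lysed in RIPA. Phospho-ERK immunoblots were blocked in 5% BSA, detected with HRP secondary and normalised to actin loading control. Triplicate experiments.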

PTH1R [7] = biological target: T1, PTH1R; test: Calcium flux in PTH1R knockdown MC3T3 cells; type: cell-based; settings: shPTH1R versus shControl MC3T3, 10 nM
How it was run: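 Stable shPTH1R MC3T3 clones came from lentiviral transduction of three pooled PTH1R shRNAs; shControl clones carried a scrambled sequence. Cells (1 × 10^5) were loaded with Fluo-4 Direct. Time-lapse microscopy followed fluorescence after peptide addition. Increases (RFU) were measured in single cells, n = 20/group, from three fields per condition. A second shPTH1R clone was also tested.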

osteoblasts = test: Tumour necrosis factor-α-induced cell death of osteoblasts; type: cell-based
MSCs = test: Migration of primary MSCs; type: cell-based, mouse; settings: 10 nM in serum free media, 6 h / 5-h (methods), n = 3/group
MC3T3 cells = test: Migration of MC3T3 osteoblasts; type: cell-based, mouse; settings: MC3T3, 10 nM in serum free media, 6 h / 5-h (methods), n = 3/group
How it was run: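 Modified Boyden chamber assay: after 24-h serum starvation, 5 × 10^5 MC3T3 cells were seeded in the upper chamber (n = 3/group). Migration toward peptide in serum-free media ran at 37 °C, 5 h per methods (6 h in legend). Serum-free and 1% serum media were negative and positive controls. Cells were counted per ×20 field in five micrographs per condition.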

SCID-Beige mice [8] = test: Murine model of ectopic bone formation; type: in vivo, mouse; settings: 40 μg/kg/day s.c., 21 days
How it was run: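 Gelfoam sponges loaded with 1 × 10^6 bone marrow MSCs from C57BL/6 mice were implanted s.c. into randomized 6-week-old male SCID-Beige mice, two implants per flank, n = 3/group. After 1-week recovery, peptides or vehicle were injected s.c. daily at 40 μg/kg/day for 21 days. Ossicles were excised for μCT and trichrome histology, with bone matrix quantified.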

RANKL = RANKL expression in whole bone marrow co-cultures; type: cell-based, mouse; settings: 10 nM for 48 h
osteoprotegerin (OPG) = test: OPG expression in whole bone marrow co-cultures; type: cell-based, mouse; settings: 10 nM for 48 h
SCID-Beige mice [9] = test: In vivo calvarial injection assay; parameters: species or system mouse; settings: 2 μg s.c. over the calvaria every 6 h for 3 days, n = 3/group
How it was run: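 Randomized 4–6-week-old female SCID-Beige mice (n = 3/group) received 2 μg peptide s.c. over the calvaria every 6 h for 3 days. Calvariae were harvested 10 h after the last injection, fixed and scanned by high-resolution μCT. They were then decalcified (14% EDTA, pH 7.4, 3 days) and paraffin-embedded, and 5 μm sections were stained with H&E, trichrome and TRAcP. Bone-lining multinucleated TRAcP-positive osteoclasts were counted per μm bone.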

[10] = system: calvariae of Rag2−/− neonates; test: Neonatal calvaria ex vivo assay; parameters: species or system mouse; settings: 10 nM, 14 days, n = 4/group
How it was run: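 Calvariae were isolated from 4-day-old Rag2−/− neonates and kept in organ culture. They were exposed to peptides for 14 days, n = 4/group.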

[11] = system: SAOS-2 osteosarcoma cells; test: IP-MS of PTHrP1–17 in SAOS-2 conditioned media with exogenous MMP-3; type: cell-based, human; settings: SAOS-2+MMP-3 100 ng/ml; SAOS-2 alone = 0.004
[12] = system: PAIII rat prostate adenocarcinoma cells; test: IP-MS of PTHrP1–17 in PAIII conditioned media with MMP inhibition; type: cell-based
PTH1R [13] = settings: PTH1R overexpressing CHO-K1 cells; cited from earlier work
PTH1R [14] = settings: PTH1R overexpressing CHO-K1 cells; cited from earlier work; remark: listed apart in the source
[15] = bone marrow cultures, n = 3/group

MMP-3, sequence (P08254 100-272 limits assumed): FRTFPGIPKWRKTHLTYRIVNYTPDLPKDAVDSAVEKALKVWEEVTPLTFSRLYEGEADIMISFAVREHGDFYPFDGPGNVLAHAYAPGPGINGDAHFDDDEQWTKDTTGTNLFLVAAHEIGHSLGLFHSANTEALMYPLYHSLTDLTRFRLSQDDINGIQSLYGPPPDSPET

- cAMP production (PTH1R [4]): induced cAMP
- calcium flux (PTH1R [5]): triggered increases in calcium flux
- ability to induce ERK phosphorylation in PTH1R knockdown cells (PTH1R [6]): abrogated
- calcium flux in PTH1R knockdown cells (PTH1R [7]): significantly reduced
Compound: PTHrP1–36: mature 36 amino acid form of parathyroid hormone-related protein (ProImmune)
- further cleavage of PTHrP1–36 by MMP-3 (MMP-3; 0.15 M NaCl, 50 mM Tris pH 7.6): further cleaved to distinct stable peptide products
- time in which MMP-3 generated the main PTHrP products (MMP-3; kinetic analyses): ≤ 1 h
- ERK phosphorylation [1]: induced ERK phosphorylation within 5 min
- ERK phosphorylation [2]: induced ERK phosphorylation within 5 min
- CREB phosphorylation [3]: only induced by PTHrP1–36
- prevention of tumour necrosis factor-α-induced cell death (osteoblasts): did not prevent
- migration (MSCs): significantly increased migration
- migration (MC3T3 cells): significantly increased migration
- osteoid in trichrome stained ossicle sections (SCID-Beige mice [8]; n = 3/group): a significant amount of osteoid
- trabecular bone volume of hind limbs (SCID-Beige mice [8]; compared to control): significantly more bone
- bone formation in ectopic ossicles, μCT (SCID-Beige mice [8]; intermittent, n = 3/group): revealed bone formation
- RANKL expression (real-time PCR) (RANKL; [15]): significantly enhanced RANKL expression
- ratio of average RANKL:OPG transcripts (RANKL; bone marrow cultures, real-time PCR): 15.03
- RANKL expression (RT-PCR) (RANKL; primary bone marrow cultures): increased RANKL expression
- OPG expression (real-time PCR) (osteoprotegerin (OPG); [15]): suppressing OPG
- OPG expression (RT-PCR) (osteoprotegerin (OPG); primary bone marrow cultures): appeared to suppress the expression of osteoprotegerin (OPG)
- bone resorption of calvaria (SCID-Beige mice [9]): displayed areas of extensive bone resorption
- bone formation in calvaria ex vivo [10]: no evidence of bone formation
- degradation of calvaria ex vivo [10]: significant degradation of the calvaria

Compound: MMP-3: recombinant MMP-3 (Millipore, #444217) added to SAOS-2 cells
- ratio of endogenous PTHrP1–17 to PTHrP1–17 SIS (peak areas) [11]: 0.03

Compound: CNC(=O)[C@H](Cc1c[nH]c2ccccc12)NC(=O)[C@@H](CC(=O)NO)CC(C)C [GM6001]
- reduction of the amount of PTHrP1–17 in conditioned media ([12]; PAIII, GM6001 10 μM, serum free 24 h, IP-MS with SIS1–17): 77%
- ratio of endogenous PTHrP1–17 to PTHrP1–17 SIS (peak areas) ([12]; PaIII+GM6001 10 μM, PaIII alone = 0.13): 0.03

Compound: PTHrP1–16: N-terminal PTHrP fragment of a recent study (ref 31) (AVSEHQLLHDKGKSIQ; UniProt P12272 37-52, looked up, fragment)
- cAMP production (PTH1R [13]): does not result in cAMP production
- calcium flux (PTH1R [14]): no effect on calcium flux
